Consider one compound from ChEMBL document CHEMBL5678817, “FTBMT, a Novel and Selective GPR52 Agonist, Demonstrates Antipsychotic-Like and Procognitive Effects in Rodents, Revealing a Potential Therapeutic Agent for Schizophrenia” (J Pharmacol Exp Ther, 2017).

The species named for data set [1] is Homo sapiens. The data set can be described thus: Inhibition of Ca2+ ATPase (unknown origin) at 10 uM relative to control. The essentials: (§1)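 Single-point screen at 10 μM across receptor, ion channel and enzyme binding or activity assays. Expressed as percent inhibition versus control; negative values denote stimulation.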
Data set [2] concerns the target G protein-coupled receptor 52 (Rattus norvegicus, UniProt A0A8I5ZQK1). The data set can be described thus: Agonist activity at rat GPR52 expressed in CHO cells assessed as increase in intracellular cAMP level incubated for 30 mins by Alphascreen assay. Type of data set: cell-based. The method, boiled down:
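CHO cells stably expressing human, mouse or rat GPR52, plus naïve CHO cells, at 10,000 cells/well. Stimulated in cAMP assay buffer for 30 min at 37 °C. Intracellular cAMP read by AlphaScreen.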

The target of data set [3] is Alpha-2B adrenergic receptor (Homo sapiens) (UniProt P18089). Nature of the data set: Inhibition of Adrenergic alpha2B receptor (unknown origin) at 10 uM relative to control. The essentials:
as §1

The next data set concerns Mus musculus. The data set can be described thus: Antipsychotic activity in C57BL/6N mouse assessed as increase in c-fos positive cells in dorsolateral striatum at 30 mg/kg, po measured for 2 hrs by immunohistochemistry analysis. It is filed as functional, organism-based.
For data set [4], the target named is GABA-A receptor; anion channel (Homo sapiens) (UniProt P14867+P47870+P18507+P28472+P48169+Q99928+Q9UN88+P34903+O00591+O14764+Q8N1C3+P18505+P78334+P47869+P31644+Q16445). The data set can be described thus: Inhibition of GABA receptor (unknown origin) at 10 uM relative to control. It is filed as protein-complex assay. The essentials:
(§2)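 Part of a 98-target external biochemical selectivity panel that used radioligand/receptor binding-type assays. Compound tested once at 10 µM. Results are reported as % inhibition versus control; negative values mean stimulation of receptor activity.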

The species entered for data set [5] is Homo sapiens. Nature of the data set: Inhibition of Glutamate kainate receptor (unknown origin) at 10 uM relative to control. The method, boiled down: as §2
The nature of data set [6]: Toxicity in ICR mouse assessed as catelepsy upto 100 mg/kg, po measured for 60 mins by bar test. It is filed as organism-based. Conditions: in vivo, 1 h. The method, boiled down:
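Male ICR mice (6–7 weeks) were dosed orally 60 min before testing. Forepaws were placed on a 2 mm bar set 6.5 cm high, and time on the bar was recorded with a 30 s cutoff. Each mouse was tested three times and the times averaged. n = 5–6.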

In data set [7] the target is Cannabinoid receptor 1 (Homo sapiens) (UniProt P21554). Nature of the data set: Inhibition of CB1 receptor (unknown origin) at 10 uM relative to control. The method, boiled down:
as §1

The next data set has as its system Rattus norvegicus. Nature of the data set: Pro-cognitive activity in Long-Evans rat at10 mg/kg, po measured after 1 hr by radial arm maze test. It is filed as functional, organism-based. Conditions: dose 10.0 mg/kg. The essentials:
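Male Long-Evans rats (9 weeks) were trained on the radial arm maze until they made fewer than two errors on two consecutive days. Errors were re-entries into arms or uneaten pellets, within 5 min. Oral 10 mg/kg or vehicle was given 1 h pretest, and MK-801 0.08 mg/kg s.c. or saline 30 min pretest. Scoring was blinded. n = 8–14.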

For data set [8], the target named is Glutamate [NMDA] receptor (Homo sapiens) (UniProt Q05586+Q12879+Q13224+O15399+O60391+Q14957+Q8TCU5). Nature of the data set: Inhibition of Glutamate NMDA receptor (unknown origin) at 10 uM in presence of glycine relative to control. It is filed as protein-complex assay. The essentials: as §2

pEC50: −log10 of the molar value. The source made the active and inactive calls.

Sequence of G protein-coupled receptor 52 (A0A8I5ZQK1 whole entry): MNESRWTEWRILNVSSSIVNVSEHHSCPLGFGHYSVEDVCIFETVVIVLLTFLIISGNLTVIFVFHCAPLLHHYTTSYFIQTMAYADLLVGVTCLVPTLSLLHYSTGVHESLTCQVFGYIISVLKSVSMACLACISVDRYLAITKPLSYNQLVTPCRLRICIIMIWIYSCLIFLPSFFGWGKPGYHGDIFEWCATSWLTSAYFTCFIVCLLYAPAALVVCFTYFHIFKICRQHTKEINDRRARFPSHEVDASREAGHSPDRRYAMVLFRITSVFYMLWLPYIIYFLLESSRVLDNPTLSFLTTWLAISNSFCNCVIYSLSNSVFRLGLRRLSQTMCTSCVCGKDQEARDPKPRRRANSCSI
Sequence of Cannabinoid receptor 1 (Homo sapiens) (P21554 whole entry): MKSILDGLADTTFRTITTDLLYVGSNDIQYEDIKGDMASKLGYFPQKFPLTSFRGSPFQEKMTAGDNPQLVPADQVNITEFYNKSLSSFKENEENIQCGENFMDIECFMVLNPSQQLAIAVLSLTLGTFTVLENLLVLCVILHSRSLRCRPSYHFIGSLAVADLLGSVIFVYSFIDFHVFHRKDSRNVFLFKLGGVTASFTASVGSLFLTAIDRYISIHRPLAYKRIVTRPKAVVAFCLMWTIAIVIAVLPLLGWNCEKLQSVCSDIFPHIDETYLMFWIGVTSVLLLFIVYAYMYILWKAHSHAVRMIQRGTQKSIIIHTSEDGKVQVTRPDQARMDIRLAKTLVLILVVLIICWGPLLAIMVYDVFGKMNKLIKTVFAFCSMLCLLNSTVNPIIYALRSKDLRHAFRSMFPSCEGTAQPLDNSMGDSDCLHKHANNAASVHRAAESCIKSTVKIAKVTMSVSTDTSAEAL
Sequence of Alpha-2B adrenergic receptor (Homo sapiens) (P18089 whole entry): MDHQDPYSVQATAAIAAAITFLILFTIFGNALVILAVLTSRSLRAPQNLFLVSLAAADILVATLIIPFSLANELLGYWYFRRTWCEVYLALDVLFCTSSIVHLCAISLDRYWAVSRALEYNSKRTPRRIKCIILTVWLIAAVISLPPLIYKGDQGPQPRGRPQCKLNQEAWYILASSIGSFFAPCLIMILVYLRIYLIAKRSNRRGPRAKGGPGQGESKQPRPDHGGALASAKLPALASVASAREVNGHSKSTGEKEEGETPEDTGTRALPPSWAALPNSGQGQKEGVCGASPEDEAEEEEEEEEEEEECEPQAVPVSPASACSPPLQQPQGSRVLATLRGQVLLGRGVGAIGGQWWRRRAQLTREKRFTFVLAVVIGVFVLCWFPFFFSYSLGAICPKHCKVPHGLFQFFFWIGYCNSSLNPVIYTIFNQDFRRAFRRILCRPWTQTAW

Broadly, the inhibition is the relative decrease from the control value, in per cent. A word on the pEC50: it is the negative decadic logarithm of the EC50, by convention in mol/L. As for `Cc1cc(-n2nc(Cc3cc(F)cc(C(F)(F)F)c3)nc2C)ccc1C(N)=O` [TP-024], the inhibition was -1% in the data set listed under Homo sapiens [1]; 5% in data set [3]; 2% in data set [4]; 2% in the data set filed under Homo sapiens [5]; -4% in data set [7]; 3% in [8]. Moreover, in data set [2], the pEC50 is 6.87. Also, the result with Mus musculus was inactive. In data set [6], the Activity entry is reported as “Non-Toxic”. For the same compound, in the data set on Rattus norvegicus, the result was Active.
